High-throughput results as filed in PubChem.
Hits are enriched below; roughly 29% of the tested compounds scored in any of these assays.
CYP2C19 inhib = blockers of cytochrome P450 2C19 activity – biochemical, luminescence, ADME assay, primary screen; P33261; CYP2C19 Supersomes, luciferin-H EGE luminescence, 30 min; inhibition, % at 5 µM; 96,000 tested, 21% active; AID 778, 2007;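 active = CYP2C19 inhibition above a set limit at 5 µM in the primary screen, cut at about 50% in these data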
CYP2C9 activ = human CYP2C9 activators, primary screen, biochemical, luminescence; recombinant CYP2C9, luciferin-H conversion; stronger effect = higher value; factor 1 = untreated enzyme, 0 = blocked; activation factor at 5 µM; 96,000 tested, 1.4% active; AID 1024, 2008;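 active = activation factor of 2 or more for CYP2C9 at a 5 µM dose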
Target sequence (P11712 whole entry, looked up): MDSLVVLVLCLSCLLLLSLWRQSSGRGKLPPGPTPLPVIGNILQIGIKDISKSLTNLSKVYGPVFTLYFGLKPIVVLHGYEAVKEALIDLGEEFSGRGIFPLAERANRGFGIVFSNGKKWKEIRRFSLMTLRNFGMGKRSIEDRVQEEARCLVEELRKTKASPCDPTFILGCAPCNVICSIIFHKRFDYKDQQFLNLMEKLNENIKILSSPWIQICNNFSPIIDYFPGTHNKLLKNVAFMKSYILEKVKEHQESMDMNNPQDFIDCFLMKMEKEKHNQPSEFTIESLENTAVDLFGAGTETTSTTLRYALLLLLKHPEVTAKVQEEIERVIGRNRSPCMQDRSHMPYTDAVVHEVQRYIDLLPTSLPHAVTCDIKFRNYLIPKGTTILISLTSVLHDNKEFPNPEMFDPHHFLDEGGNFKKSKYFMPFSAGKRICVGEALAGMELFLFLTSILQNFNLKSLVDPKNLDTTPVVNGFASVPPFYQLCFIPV
CYP2C19 act = human CYP2C19 activators, primary screen, biochemical, luminescence | activation factor at 5 µM | 96,000 tested, under 10 active | AID 1025, 2008 | recombinant CYP2C19, luciferin-H EGE luminescence; stronger effect = higher value; 0 = fully inhibited enzyme, 1 = untreated enzyme | Cytochrome P450 2C19 (Homo sapiens), P33261;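 active = activation factor of at least 2 at 5 µM in the primary screen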
Ecoli tolC = growth inhibitors of E. coli tolC mutant, primary screen, strain BW25113 ΔtolC::kan, 384-well; 65,000 tested, 2.2% active; growth inhibition, % at 10 µM (by protocol); OD615; AID 573, 2007;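 active = growth inhibition at or above a cutoff equal to the mean over every tested compound plus 3 SD, cut at about 60% in these data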;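 also: growth measured after 20 h incubation at 37 °C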
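Test system: E. coli BW25113 ΔtolC::kan bacteria | Medium: Kanamycin-containing LB broth (50 µg/mL) | Dosing: One dose of 10 µM final | Times: 20 h incubation with compound, 37 °C | Detection: Optical density read at 615 nm | Read-out basis: Percent growth inhibition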
CYP2C9 inhib = blockers of cytochrome P450 2C9 activity – biochemical, luminescence, ADME assay, primary screen | P11712 | CYP2C9 Supersomes, luciferin-H conversion | inhibition, % at 5 µM | 96,000 tested, 20% active | AID 777, 2007;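 active = blocking of liver enzyme CYP2C9 beyond about 50% at 5 µM, limit read from the data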
Ecoli WT expand = growth inhibitors of wild-type E. coli, primary screen, strain BW25113, expanded library, OD600 | AID 710, 2007 | growth inhibition, % at 100 µM | OD600 absorbance | 98,000 tested, 0.15% active;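 active = growth inhibition above about 50% at one test dose, limit read from the data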;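 also: growth measured after 20 h incubation at 37 °C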
Numbers stand for hits; n = inactive; x = no result shown.

SMILES	CYP2C19 inhib	CYP2C9 activ	CYP2C19 act	Ecoli tolC	CYP2C9 inhib	Ecoli WT expand
Cc1nc(COC(=O)c2ccc(CO)cc2)cs1	64	n	n	n	n	n
Cc1cc(NC(=O)CCC(=O)N(c2ccccc2)C(C(=O)NC2CCCCC2)c2cccs2)no1 (stereo not drawn)	x	x	x	x	x	n
Cc1cc(C(=O)CSc2nnc(NCc3ccccc3)s2)c(C)n1C	n	n	n	n	n	n
CCCCNc1nc2ccccc2n1CC(=O)N1CCc2ccccc2C1	58.4	n	n	n	n	n
CCn1c(COc2ccccc2)nnc1SCC(=O)NC1CCCCC1	n	n	n	n	n	n
COc1ccccc1C(=O)NCCn1cc(SCC(=O)Nc2nnc(C)s2)c2ccccc21	n	n	n	n	76	n
CC(OC(=O)c1nsc(Cl)c1Cl)C(=O)NCc1ccco1 (stereo not drawn)	67	n	n	n	56	n
Cc1nnc(Sc2nc(Sc3nnc(C)s3)nc(N3CCN(C)CC3)n2)s1	x	x	x	n	x	x
Cc1cccc(-n2cnc3c(c2=O)c2nc4ccccc4nc2n3Cc2ccco2)c1	n	n	n	n	n	x
CCC(=O)NS(=O)(=O)c1cccnc1Nc1ccccc1Cl	n	n	n	x	69	n
COc1ccccc1C1CC(c2ccc(Cl)cc2)Nc2nc(N)nn21 (stereo not drawn)	50	n	n	n	n	n
CC1CCCC(C)N1CCNC(=O)C1CCN(S(=O)(=O)N2CCCCC2)CC1 (stereo not drawn)	n	n	n	n	n	n
COc1cc(C(=O)N2CCN(c3cc(Cl)ccc3Cl)CC2)cc(OC)c1OC	n	n	n	n	62.5	n
CCn1c(SCC(=O)N2CCN(c3ccc(Cl)cc3)CC2)nc2ccccc2c1=O	n	n	n	n	n	n
Cc1c(N=Cc2ccc(Cl)o2)c(=O)n(-c2ccccc2)n1C	n	n	n	n	n	n
COc1ccc(-c2[nH]ncc2-c2cnc(C)s2)c(O)c1	90.5	n	n	n	n	n
Cc1cc(Cl)c(S(=O)(=O)NCc2cccnc2)cc1OCC(=O)NC1CCCCC1	n	n	n	x	58	n
CCCOC(=O)CSC1=C(C#N)C(c2ccc3c(c2)OCO3)CC(=O)N1 (stereo not drawn)	92	n	n	n	97	n
O=C(NCc1ccco1)C1CC(=O)N(CCc2ccccc2)C1 (stereo not drawn)	n	n	n	n	n	n
COc1ccc(N(CC(=O)N2CCc3ccccc3C2)S(C)(=O)=O)cc1OC	n	n	n	x	n	n
COc1ccc(NC(=O)CSc2nc(C)cs2)cc1OC	n	n	n	x	n	n
COCCCNC(=O)C12CCC(C)(C(=O)C1)C2(C)C (stereo not drawn)	n	n	n	n	n	n
COc1cccc(NC(=O)C(NCCC(C)C)c2ccccc2)c1 (stereo not drawn)	n	n	n	x	n	n
O=C1CC(c2ccccc2)CC(O)=C1C=NCCN1CCN(C(=O)Nc2ccccc2)CC1 (stereo not drawn)	n	n	n	n	n	n
COc1cc(C(C[N+](=O)[O-])c2c(C)[nH]c3ccccc23)cc(OC)c1OC (stereo not drawn)	98	n	n	x	72	n
SMILES	CYP2C19 inhib	CYP2C9 activ	CYP2C19 act	Ecoli tolC	CYP2C9 inhib	Ecoli WT expand
CCCNc1nc2c(c(=O)n(C)c(=O)n2C)n1Cc1cccc(C)c1	58	n	n	n	n	n
Cc1cc(C)n2nc(SCc3cc(=O)oc4cc(C)c(C)cc34)nc2n1	n	n	n	x	n	n
COc1ccc(NC(=O)/C(Cl)=C(/Cl)S(=O)(=O)Cc2ccc(C)cc2)cn1	n	n	n	x	53	n
CC(C)[C@H](NC(=O)OC(C)(C)C)C(=O)N/N=C/c1cccc2nccnc12	n	n	n	x	n	n
CCOC(=O)N1CCN(c2c(N3CCc4ccccc43)c(=O)c2=O)CC1	n	n	n	n	n	n
CC1CCc2cc(F)cc3c(=O)c(C(=O)O)cn1c23 (stereo not drawn)	x	x	x	n	x	x
c1ccc(C2COC(c3cccs3)=N2)cc1 (stereo not drawn)	62	n	n	n	n	n
COc1cccc(C(=O)COC(=O)C(C)N2C(=O)c3ccccc3C2=O)c1 (stereo not drawn)	n	n	n	n	n	n
O=C(COC(=O)CCc1ccc(S(=O)(=O)N2CCOCC2)cc1)Nc1ncc(C(F)(F)F)cc1Cl	n	n	n	x	54.7	n
O=C(c1ccc(Cl)s1)N1CCN(c2ccccc2)CC1	x	x	x	n	x	n
CCOc1ccc(C2C(C(=O)c3cccs3)=C(O)C(=O)N2CCCn2ccnc2)cc1 (stereo not drawn)	n	n	n	x	73	x
Cc1ccc(Cl)cc1NC(=O)c1cccc(OC(F)F)c1	55	n	n	x	n	n
CCOc1ccc(C(=O)NC(=S)Nc2ccccc2N2CCC(C)CC2)cc1[N+](=O)[O-]	n	n	n	x	72	n
Clc1ccc(CSc2nnc(CN3CCOCC3)n2-c2ccccc2)cc1Cl	84	n	n	x	62	n
Cn1c(SCC(=O)c2ccc3c(c2)OCO3)nnc1-c1ccccn1	52	n	n	n	n	n
Cc1ccc(S(=O)(=O)N(C)c2ccccc2)cc1	94.4	n	n	x	n	n
O=C(NCc1ccc(OC(F)(F)F)cc1)C1CC(c2ccccc2[N+](=O)[O-])=NO1 (stereo not drawn)	n	3.1	n	x	n	n
CCCCC(OC(=O)c1cc2occc2n1C)C(=O)NCC1CCCO1 (stereo not drawn)	n	n	n	n	n	n
CCc1nc2ccccc2c(NC(=O)CN2CCC(C)CC2)c1C	n	n	n	n	n	n
CC1(C)NC(=O)N(CCOc2ccc3c(c2)CCC3)C1=O	72.4	n	n	n	n	n
COc1cccc(-c2cc(C(=O)N3CCCc4ccccc43)no2)c1	n	n	n	n	n	n
COCCNC(=O)C1=C(N)C(C(=O)Nc2ccc(C)c(S(=O)(=O)N3CCCCC3)c2)SC1=Nc1ccc(C)cc1C (stereo not drawn)	n	n	n	x	75	n
CCOC(=O)c1c(NC(=O)C(C)NCc2ccco2)sc2c1CCC(C)C2 (stereo not drawn)	n	n	n	x	n	n
O=C(CN1C(=O)NC2(CCCCCCC2)C1=O)N1CCc2ccccc2C1	n	n	n	x	n	n
Nc1nonc1C(=O)NC(c1ccccc1)c1ccccc1	90	n	n	n	78	n
O=C(NC1=NCCS1)C1CC2CCC1C2 (stereo not drawn)	n	n	n	n	n	n
CCOc1cc(N2CCOCC2)c(OCC)cc1NC(=O)c1ccc(=O)n(Cc2ccccc2)n1	n	n	n	n	n	x
